Active and inactive are the calls of the source. The rule behind the calls is not given here.
How the values were obtained:
[1] = Cytotoxicity against human HCT-116 cells assessed as cell growth inhibition incubated for 72 hrs by MTS assay; assay type: toxicity, cell-based
Method in brief: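 HCT-116 cells (ATCC; split every other day, no more than five generations, mycoplasma-tested) plated at 5 × 10³ cells/well in supplemented McCoy's 5a and grown 24 h at 37 °C, 5% CO₂. Compound added from DMSO (0.5% DMSO final) for 72 h. Cells washed with PBS, MTS reagent added for 2 h at 37 °C, A490 read against A690. GI₅₀ fitted from dose curves of 3 biological replicates.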

[2] = tested on: HCT-116; test: Cytotoxicity against human HCT-116 cells assessed as reduction in cell viability at 8.6 uM incubated for 4 hrs by MTS assay; assay type: toxicity, cell-based; settings: hct-116, 4 h
[3] = tested on: HCT-116; test: Cytotoxicity against human HCT-116 cells assessed as reduction in cell viability at 500 nM incubated for 24 hrs by MTS assay; assay type: toxicity, cell-based; settings: hct-116, 24 h, 0.5 µM
Method in brief: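 HCT-116 cells plated at 5 × 10³ cells/well in supplemented McCoy's 5a and grown 24 h at 37 °C, 5% CO₂. Compound given at 500 nM, the top dose of the 24 h splicing series, in 0.5% DMSO for 24 h. Cells washed with PBS, MTS reagent added for 2 h at 37 °C, A490 read against A690.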

[4] = tested on: DNAJB1 pre-mRNA; test: Modulation of splicing in DNAJB1 pre-mRNA in human HCT-116 cells assessed as intron 2 retention at 100 to 500 nM incubated for 24 hrs by qRT-PCR analysis; assay type: functional, cell-based; settings: dose 100-500 nM
Method in brief: (§1)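 HCT-116 cells in supplemented McCoy's 5a with 0.5% DMSO, treated 24 h at 100, 250 or 500 nM; untreated cells as control. Total RNA isolated, 1 µg DNase I-treated, reverse transcribed. qPCR on 5 ng cDNA with 2.5 µM each primer, 40 cycles of 95 °C 30 s, 55 °C 60 s, 72 °C 60 s. Splice-event primers for intron retention or exon skipping; SF2 primers measure total expression. 2^-CT method relative to GAPDH, untreated set at 1.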

[5] = tested on: SF3A3 pre-mRNA; test: Modulation of splicing in SF3A3 pre-mRNA in human HCT-116 cells assessed as intron 5 retention level at 8.6 uM incubated for 4 hrs by qRT-PCR analysis; assay type: functional, cell-based; settings: filed as modulator
Method in brief: (§2)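 HCT-116 cells in supplemented McCoy's 5a, compound added from DMSO stock to a final 0.5% DMSO, 4 h at a single standardized concentration per analogue. Total RNA isolated and DNase-treated (1 µg). qPCR used 2.5 µM each primer on 5 ng cDNA, 40 cycles. Intron retention was computed by the 2^-CT method relative to GAPDH and expressed versus untreated cells set to 1.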

[6] = tested on: SF3B1 pre-mRNA; test: Modulation of splicing in SF3B1 pre-mRNA in human HCT-116 cells assessed as intron 13 retention level at 8.6 uM incubated for 4 hrs by qRT-PCR analysis; assay type: functional, cell-based; settings: filed as modulator; method in brief: as §2
[7] = tested on: DNAJB1 pre-mRNA; test: Modulation of splicing in DNAJB1 pre-mRNA in human HCT-116 cells assessed as intron 2 retention level at 8.6 uM incubated for 4 hrs by qRT-PCR analysis; assay type: functional, cell-based; settings: filed as modulator
[8] = tested on: SF3A1 pre-mRNA; test: Modulation of splicing in SF3A1 pre-mRNA in human HCT-116 cells assessed as intron 6 retention level at 8.6 uM incubated for 4 hrs by qRT-PCR analysis; assay type: functional, cell-based; settings: filed as modulator
[9] = tested on: SF3B2 pre-mRNA; test: Modulation of splicing in SF3B2 pre-mRNA in human HCT-116 cells assessed as intron 10 retention level at 8.6 uM incubated for 4 hrs by qRT-PCR analysis; assay type: functional, cell-based; settings: filed as modulator; method in brief: as §2
[10] = tested on: HCT-116; test: Modulation of splicing in PLK-1 pre-mRNA in human HCT-116 cells assessed as effect on exon 3 inclusion at 8.6 uM incubated for 4 hrs by qRT-PCR analysis; assay type: functional, cell-based; settings: filed as modulator
[11] = tested on: AURKA pre-mRNA; test: Modulation of splicing in AURKA pre-mRNA in human HCT-116 cells assessed as effect on exon 4 skipping at 8.6 uM incubated for 4 hrs by qRT-PCR analysis; assay type: functional, cell-based; settings: filed as modulator
[12] = tested on: SF3A3 pre-mRNA; test: Modulation of splicing in SF3A3 pre-mRNA in human HCT-116 cells assessed as intron 5 retention at 100 to 500 nM incubated for 24 hrs by qRT-PCR analysis; assay type: functional, cell-based; settings: dose 100-500 nM; method in brief: as §1
[13] = tested on: SF3B2 pre-mRNA; test: Modulation of splicing in SF3B2 pre-mRNA in human HCT-116 cells assessed as intron 10 retention at 100 to 500 nM incubated for 24 hrs by qRT-PCR analysis; assay type: functional, cell-based; settings: dose 100-500 nM
Method in brief: (§3)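 HCT-116 cells in supplemented McCoy's 5a with 0.5% final DMSO were treated for 24 h at 100, 250 or 500 nM. Total RNA isolated and DNase-treated (1 µg). qPCR used 2.5 µM each primer on 5 ng cDNA, 40 cycles. Intron retention was computed by the 2^-CT method relative to GAPDH and expressed versus untreated cells set to 1.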

[14] = tested on: SF3B1 pre-mRNA; test: Modulation of splicing in SF3B1 pre-mRNA in human HCT-116 cells assessed as intron 13 retention at 100 to 500 nM incubated for 24 hrs by qRT-PCR analysis; assay type: functional, cell-based; settings: dose 100-500 nM; method in brief: as §3
[15] = tested on: SF3A1 pre-mRNA; test: Modulation of splicing in SF3A1 pre-mRNA in human HCT-116 cells assessed as intron 6 retention at 100 to 500 nM incubated for 24 hrs by qRT-PCR analysis; assay type: functional, cell-based; settings: dose 100-500 nM; method in brief: as §1
[16] = tested on: HCT-116; test: Modulation of splicing in MCL-1L pre-mRNA in human HCT-116 cells assessed as intron 5 retention at 100 to 500 nM incubated for 24 hrs by qRT-PCR analysis; assay type: functional, cell-based; settings: dose 100-500 nM; method in brief: as §1
[17] = tested on: HCT-116; test: Downregulation of SF2 mRNA expression in human HCT-116 cells at 100 to 500 nM incubated for 24 hrs by qRT-PCR analysis; assay type: functional, cell-based; settings: dose 100-500 nM; method in brief: as §1
[18] = tested on: HCT-116; test: Downregulation of PLK-1 mRNA expression in human HCT-116 cells at 100 to 500 nM incubated for 24 hrs by qRT-PCR analysis; assay type: functional, cell-based; settings: dose 100-500 nM; method in brief: as §1
[19] = tested on: HCT-116; test: Cytotoxicity against human HCT-116 cells assessed as reduction in cell viability at 42 nM incubated for 4 hrs by MTS assay; assay type: toxicity, cell-based; settings: hct-116, 4 h, 0.042 µM
[20] = tested on: SF3A3 pre-mRNA; test: Modulation of splicing in SF3A3 pre-mRNA in human HCT-116 cells assessed as intron 5 retention level at 42 nM incubated for 4 hrs by qRT-PCR analysis; assay type: functional, cell-based; settings: filed as modulator
[21] = tested on: SF3B1 pre-mRNA; test: Modulation of splicing in SF3B1 pre-mRNA in human HCT-116 cells assessed as intron 13 retention level at 42 nM incubated for 4 hrs by qRT-PCR analysis; assay type: functional, cell-based; settings: filed as modulator; method in brief: as §2
[22] = tested on: DNAJB1 pre-mRNA; test: Modulation of splicing in DNAJB1 pre-mRNA in human HCT-116 cells assessed as intron 2 retention level at 42 nM incubated for 4 hrs by qRT-PCR analysis; assay type: functional, cell-based; settings: filed as modulator
[23] = tested on: SF3A1 pre-mRNA; test: Modulation of splicing in SF3A1 pre-mRNA in human HCT-116 cells assessed as intron 6 retention level at 42 nM incubated for 4 hrs by qRT-PCR analysis; assay type: functional, cell-based; settings: filed as modulator
[24] = tested on: SF3B2 pre-mRNA; test: Modulation of splicing in SF3B2 pre-mRNA in human HCT-116 cells assessed as intron 10 retention level at 42 nM incubated for 4 hrs by qRT-PCR analysis; assay type: functional, cell-based; settings: filed as modulator; method in brief: as §2
[25] = tested on: AURKA pre-mRNA; test: Modulation of splicing in AURKA pre-mRNA in human HCT-116 cells assessed as effect on exon 4 skipping at 42 nM incubated for 4 hrs by qRT-PCR analysis; assay type: functional, cell-based; settings: filed as modulator
[26] = tested on: DNAJB1 pre-mRNA; test: Modulation of splicing in DNAJB1 pre-mRNA in human HCT-116 cells assessed as reduction in intron 2 retention level at 100 to 500 nM incubated for 24 hrs by qRT-PCR analysis; assay type: functional, cell-based; settings: filed as modulator, dose 100-500 nM; method in brief: as §1
[27] = tested on: SF3B2 pre-mRNA; test: Modulation of splicing in SF3B2 pre-mRNA in human HCT-116 cells assessed as increase in intron 10 retention level incubated for 24 hrs by qRT-PCR analysis; assay type: functional, cell-based; settings: filed as modulator, dose 100-500 nM; method in brief: as §3
[28] = tested on: SF3B1 pre-mRNA; test: Modulation of splicing in SF3B1 pre-mRNA in human HCT-116 cells assessed as increase in intron 13 retention level incubated for 24 hrs by qRT-PCR analysis; assay type: functional, cell-based; settings: filed as modulator, dose 100-500 nM; method in brief: as §3
[29] = tested on: HCT-116; test: Cytotoxicity against human HCT-116 cells assessed as reduction in cell viability at 34 nM incubated for 4 hrs by MTS assay; assay type: toxicity, cell-based; settings: hct-116, 4 h, 0.034 µM
[30] = tested on: SF3A3 pre-mRNA; test: Modulation of splicing in SF3A3 pre-mRNA in human HCT-116 cells assessed as intron 5 retention level at 34 nM incubated for 4 hrs by qRT-PCR analysis; assay type: functional, cell-based; settings: filed as modulator
[31] = tested on: SF3B1 pre-mRNA; test: Modulation of splicing in SF3B1 pre-mRNA in human HCT-116 cells assessed as intron 13 retention level at 34 nM incubated for 4 hrs by qRT-PCR analysis; assay type: functional, cell-based; settings: filed as modulator; method in brief: as §2
[32] = tested on: DNAJB1 pre-mRNA; test: Modulation of splicing in DNAJB1 pre-mRNA in human HCT-116 cells assessed as intron 2 retention level at 34 nM incubated for 4 hrs by qRT-PCR analysis; assay type: functional, cell-based; settings: filed as modulator
[33] = tested on: SF3A1 pre-mRNA; test: Modulation of splicing in SF3A1 pre-mRNA in human HCT-116 cells assessed as intron 6 retention level at 34 nM incubated for 4 hrs by qRT-PCR analysis; assay type: functional, cell-based; settings: filed as modulator
[34] = tested on: SF3B2 pre-mRNA; test: Modulation of splicing in SF3B2 pre-mRNA in human HCT-116 cells assessed as intron 10 retention level at 34 nM incubated for 4 hrs by qRT-PCR analysis; assay type: functional, cell-based; settings: filed as modulator; method in brief: as §2
[35] = tested on: HCT-116; test: Downregulation of SF3 mRNA expression in human HCT-116 cells at 34 nM incubated for 4 hrs by qRT-PCR analysis; assay type: functional, cell-based

Structure (SMILES): CC[C@H](OC)[C@@H](C)[C@H]1O[C@@H]1[C@H](O)[C@H](C)/C=C/C=C(\C)[C@H]1OC(=O)C[C@H](O)CC[C@@](C)(O)[C@H](OC(C)=O)/C=C/[C@@H]1C
- GI50 at 72 h [1]: 588 nM
- Activity [2]: Non-Toxic
- Activity [3]: Non-Toxic
- Activity [4]: inactive
- Activity [5]: < 3
- Activity [6]: < 3
- Activity [7]: > 3
- Activity [8]: > 3
- Activity [9]: > 3
- Activity [10]: Active
- Activity [11]: Active
- Activity [12]: inactive
- Activity [13]: inactive
- Activity [14]: inactive
- Activity [15]: inactive
- Activity [16]: inactive

Structure (SMILES): CC[C@H](OC)[C@@H](C)[C@H]1O[C@@H]1[C@@H](O)[C@H](C)/C=C/C=C(\C)[C@H]1OC(=O)C[C@H](O)CC[C@@](C)(O)[C@@H](OC(C)=O)/C=C/[C@@H]1C
- Activity [17]: inactive
- Activity [18]: inactive
- GI50 at 72 h [1]: 2.2 nM
- Activity [19]: Non-Toxic
- Activity [3]: Non-Toxic
- Activity [20]: < 3
- Activity [21]: < 3
- Activity [22]: > 3
- Activity [23]: > 3
- Activity [24]: > 3
- Activity [25]: Active
- Activity [26]: Active
- Activity [27]: Dose-Dependent Effect
- Activity [28]: Dose-Dependent Effect

Structure (SMILES): CC[C@H](OC)[C@@H](C)[C@H]1O[C@@H]1[C@H](O)[C@H](C)/C=C/C=C(\C)[C@H]1OC(=O)C[C@H](O)CC[C@@](C)(O)[C@@H](OC(C)=O)/C=C/[C@@H]1C
- GI50 at 72 h [1]: 1.9 nM
- Activity [29]: Non-Toxic
- Activity [3]: Non-Toxic
- Activity [30]: < 3
- Activity [31]: < 3
- Activity [32]: > 3
- Activity [33]: > 3
- Activity [34]: > 3
- Activity [35]: Active

Structure (SMILES): CC[C@H](OC)[C@@H](C)[C@H]1O[C@@H]1[C@@H](O)[C@H](C)/C=C/C=C(\C)[C@H]1OC(=O)C[C@H](O)CC[C@@](C)(O)[C@H](OC(C)=O)/C=C/[C@@H]1C
- GI50 at 72 h [1]: 860 nM

— ChEMBL document CHEMBL5338772, “Stereochemical Control of Splice Modulation in FD-895 Analogues” (J Med Chem, 2023)
